Source: PubChem
CAL PDZ FP-1 = inhibitors of human CAL PDZ peptide binding; AID 504414; purified CAL PDZ, TMR-peptide fluorescence polarization, 1 h; hit rate 0.02% among 330,000; inhibition, % at 20 µM; Q9HD26;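 active = highest replicate inhibition of at least 40%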
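System: tagged CAL PDZ domain. Schedule: 1 h room-temperature incubation prior to read. Signal: fluorescence polarization (mP). Measure: percent inhibition from loss of millipolarization.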
ERp5 block = inhibitors of human ERp5. AID 651711. inhibition, % at 9.99 µM. ERp5 insulin aggregation, absorbance 650 nm, 90 min. hit rate 0.05% among 350,000;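 active = mean replicate inhibition above about 25%, with every replicate also reaching it, limit read from the data, passing the limit was not always enough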
CAL PDZ FP-2 = blocks peptide binding to the human CAL PDZ domain. Q9HD26. purified CAL PDZ, TMR-peptide fluorescence polarization, 1 h. inhibition, % at 24.9 µM. hit rate 0.92% among 300,000;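 active = mean inhibition of at least 30% with at least half of replicates also reaching 30%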
ERAP1 inh = ERAP1 (human) enzyme inhibition | recombinant ERAP1, Leu-AMC fluorescence, 60 min | inhibition, % at 10.7 µM | Q9NZ08 | hit rate 0.15% among 340,000;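 active = mean replicate inhibition of at least 30%, or all replicates individually reaching that 30% level; inactive = mean below 30% and not every replicate reaching it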
PDI inh = inhibitors of human protein disulfide isomerase; P07237; PDI insulin aggregation turbidity, A650, 90 min; inhibition, % at 10 µM; hit rate 0.052% among 350,000; AID 588391;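 active = mean inhibition across replicates of 30% or more, whatever share of single replicates reach that level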
Target sequence (P07237 whole entry, looked up): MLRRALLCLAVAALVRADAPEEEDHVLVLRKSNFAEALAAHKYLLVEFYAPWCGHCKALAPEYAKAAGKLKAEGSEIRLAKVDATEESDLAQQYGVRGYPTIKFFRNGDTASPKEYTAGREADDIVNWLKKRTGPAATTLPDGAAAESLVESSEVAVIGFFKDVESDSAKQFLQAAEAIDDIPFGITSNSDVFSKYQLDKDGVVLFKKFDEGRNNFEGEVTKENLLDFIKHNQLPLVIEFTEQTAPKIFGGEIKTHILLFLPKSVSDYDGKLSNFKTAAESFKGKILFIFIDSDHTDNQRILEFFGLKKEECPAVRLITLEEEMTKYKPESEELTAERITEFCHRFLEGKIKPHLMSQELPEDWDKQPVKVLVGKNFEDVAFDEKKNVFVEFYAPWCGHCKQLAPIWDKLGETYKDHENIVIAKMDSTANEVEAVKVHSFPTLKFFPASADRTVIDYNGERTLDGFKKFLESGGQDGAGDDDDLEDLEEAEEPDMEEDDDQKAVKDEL
Rin1 Abl inh = inhibitors of human Rin1-Abl protein interaction. P00519+Q13671. TR-FRET Rin1/Abl binding, biochemical. inhibition, % at 7.35 µM. hit rate 0.4% among 360,000. AID 588664; in the data active = inhibition above about 5%, passing the limit was not always enough
Rin1-Abl confirm = confirmation of inhibitors of human Rin1-Abl interaction; shares compounds with Rin1 Abl inh; TR-FRET Rin1-Abl binding, purified proteins; inhibition, % at 7.35 µM; hit rate 49% among 1,300; in the data active = inhibition above about 6.5%
GFP quench-1 = counter-screen for Rin1-Abl inhibitors: GFP fluorescence quenchers; shares compounds with Rin1 Abl inh; inhibitors/quenchers counterscreen; inhibition, % at 6.75 µM; hit rate 8.5% among 1,300; AID 602125; in the data active = inhibition above about 6.5%;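 also: ABL1-eGFP fusion protein alone without its partner RIN1-SBP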
GFP quench dose = GFP fluorescence interference dose response. shares compounds with Rin1 Abl inh. GFP fluorescence interference/quenching counterscreen. IC50, µM. 230 tested, under 10 active;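 also: ABL1-eGFP fusion protein alone without its RIN1 binding partner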
GFP quench-2 = counter-screen for Rin1-Abl interaction inhibitors: GFP fluorescence quenching; shares compounds with Rin1 Abl inh; GFP fluorescence quenching counterscreen, biochemical; IC50, µM; 25 tested, under 10 active; AID 602397
Hits are given with their value; . = inactive; / = no result shown; ! = not confirmed by another sample. Only some compounds are listed: those with a hit (about 1.1% of all), similar ones and a draw of the others. Unless noted, no rule for the calls is given here.

SMILES	CAL PDZ FP-1	ERp5 block	CAL PDZ FP-2	ERAP1 inh	PDI inh	Rin1 Abl inh	Rin1-Abl confirm	GFP quench-1	others
c1ccc2c(c1)c1cccc3ccc4cccc2c4c31	.	.	.	.	/	8.2	.	.
CNC(=O)C[C@@H]1CC[C@H]2[C@@H](COc3ccc(NC(=O)C4CCCCC4)cc3C(=O)N2C)O1	/	.	/	.	/	/	/	/
CCN(CC)CCNC(=O)c1ccc(NC(=O)C2CCN(c3ncnc4sc(C)c(C)c34)CC2)cc1	.	.	.	.	.	10	.	.
O=C1NCC(O)=C1C=NC12CC3CC(CC(C3)C1)C2	.	.	.	.	.	31	23	.	GFP quench dose=.
Cc1ccc(C2=NOC(C)(c3nnc(-c4ccncc4)o3)C2)cc1 (centres undefined)	.	.	.	.	.	15	.	.
Cc1ccc(C(=O)NC2(O)C(=O)c3ccccc3C2=O)cc1C	.	.	/	.	.	11.7	15.9	.
O=C(C[C@@H]1CC[C@H]2[C@@H](COC[C@@H](O)CN2CC2CCCCC2)O1)NCc1ccc(Cl)cc1	/	.	/	.	/	/	/	/
CN(CCc1ccccc1)C(=O)c1ccc(NC(=O)Cc2ccc(NC(=O)C3CCN(C(=O)c4ccccc4)CC3)cc2)cc1	.	.	.	.	.	41	42	.	GFP quench dose=.;GFP quench-2=.
Cc1ccc(-c2nn3c(C)nnc3c3ccccc23)cc1S(=O)(=O)NCCN1CCOCC1	.	/	/	/	.	.	/	/
COc1ccc(N2CCN(c3nc4c(c(=O)n(C)c(=O)n4C)n3Cc3ccccc3)CC2)cc1	.	/	.	/	.	5.8	7.7	.
COc1ccccc1N1CCN(Cc2cc(Br)c(O)c3ncccc23)CC1	.	.	/	.	/	9.7	.	.
COCCNC(=O)CS(=O)Cc1nc(-c2ccccc2C)oc1C (centres undefined)	.	.	/	.	/	12	.	.
C=C(C)CN(CC)C(=O)CSc1ccc(S(=O)(=O)N2CCN(C)CC2)cn1	.	.	.	.	.	.	/	/
Cc1nc(CN2CCCCC2)cc(=O)[nH]1	.	.	.	.	.	9.8	.	.
Cn1c(=O)c2c(nc(SCCCC#N)n2Cc2c(F)cccc2Cl)n(C)c1=O	.	.	.	/	/	7.2	9.2	.
O=C(O)CC(C(=O)O)N1C(=O)/C(=C/C=C/c2ccco2)SC1=S (centres undefined)	.	.	.	.	.	18	11	13
CO[C@H]1CN(C)C(=O)c2cc(NC(=O)c3ccc(F)cc3)ccc2OC[C@H](C)N(C(=O)c2ccc(F)cc2)C[C@@H]1C	/	.	/	.	/	/	/	/
CCn1c(SCC(=O)Nc2cccc(C)c2)nc2nc3c(cc2c1=O)COC(C)(C)C3	.	.	/	.	.	7.5	13	.
CN(CCc1ccccc1)C(=O)c1ccc(NC(=O)Cc2ccc(NC(=O)C3CCN(C(=O)C4CCCC4)CC3)cc2)cc1	.	.	.	.	.	59.6	67.6	.	GFP quench dose=.;GFP quench-2=.
CN1c2ccc(-c3ccc(F)cc3)cc2[C@@H]2[C@@H](CCN2C(=O)C2CCOCC2)[C@@H]1CO	/	.	/	.	/	/	/	/
Cc1cc(N2CCOCC2)nc(SCC(=O)c2ccc(Cl)cc2)n1	.	/	.	/	.	15.2	14.6	.
COc1cc(CNC2CCCC2)c(Br)cc1OC1CCCC1	.	.	.	.	.	.	/	/
COc1ccccc1-c1ccc2c(c1)[C@@H]1[C@@H](CCN1C(=O)C1CC1)[C@H](CO)N2	/	.	/	.	/	/	/	/
COc1ccc2c3c([nH]c2c1)[C@H](CO)N(C(C)=O)CC31CN(S(=O)(=O)c2ccccc2)C1	/	.	/	.	/	/	/	/
CN(C)S(=O)(=O)c1ccc(NC(=O)C2CC(=O)N(Cc3ccccc3)C2)cc1 (centres undefined)	.	.	.	.	.	.	/	/
SMILES	CAL PDZ FP-1	ERp5 block	CAL PDZ FP-2	ERAP1 inh	PDI inh	Rin1 Abl inh	Rin1-Abl confirm	GFP quench-1	others
Cc1cccc(S(=O)(=O)N2CC[C@H]3[C@@H](CO)N(C)c4ccc(Br)cc4[C@H]32)c1	/	.	/	.	/	/	/	/
O=c1cc(-c2ccc(O)cc2)oc2c(O)c(O)c(O)c(O)c12	.	.	.	.	/	36.9	48.2	21.6
Cc1noc(C)c1S(=O)(=O)N(C)C[C@@H]1Oc2ccc(NC(=O)Cc3cn(C)c4ccccc34)cc2CC(=O)N([C@@H](C)CO)C[C@H]1C	/	.	/	.	/	/	/	/
O=C([C@H]1[C@H](CO)[C@H]2Cn3c(ccc(-c4cncnc4)c3=O)[C@H]2N1CC1CC1)N1CCCCC1	/	.	/	.	/	/	/	/
O=C(CSc1nnc2ccc(-c3ccc(F)cc3)nn12)NCC1CCCO1 (centres undefined)	.	.	/	.	.	.	/	/
O=C1CCC([N+](=O)[O-])C(c2ccc(C(F)(F)F)cc2)N1 (centres undefined)	.	.	.	/	.	8.2	.	.
CC(NS(=O)(=O)c1ccc2c(c1)CC(C)N2C(=O)C1CC1)c1ccccc1 (centres undefined)	.	.	.	.	.	9.5	.	.
Oc1ccc(/C=N/Nc2ccc(Cl)nn2)c(O)c1O	.	.	.	.	.	28.9	27.0	17.4
COc1ccccc1-c1ccc([C@@H]2[C@H](CO)N(CC3CC3)C23CN(S(C)(=O)=O)C3)cc1	/	.	/	.	/	/	/	/
